One block for each molecule: values may come before it.
Legend:
Cavia porcellus [1] = organism: Cavia porcellus; test: Anticholinergic activity was measured by the guinea pig ileum test.; format: functional; details: Cavia porcellus, Ileum; read-out: pA2 (converted)
In short: (§1)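 Guinea pig whole ileum strips in McEwan's solution, gassed with O2/CO2 95:5, 37 °C organ bath, 1 g tension. Cumulative acetylcholine concentration-response curves were run to constancy, then repeated after 15–20 min equilibration with increasing antagonist concentrations. Mean curves gave dose ratios, from which competitive antagonism and pA2 were derived.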

[2] = The hydrolytic kinetics expressed as Kobs was measured at 7.4 pH at 37 degree C; format: ADME; details: pH 7.4
In short: (§2)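 Chemical hydrolysis in 0.5 M potassium phosphate, pH 7.4, 37 °C. Rate was followed by appearance of the acid product or loss of the quaternary salt. Where salt contained amine hydrochloride, initial concentration was taken from final acid after complete hydrolysis. Half-life was estimated from both where resolved.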

[3] = Half life period was measured at 7.4 pH from d[acid]/dt.; format: ADME; details: pH 7.4; in short: as §2
Cavia porcellus [4] = organism: Cavia porcellus; test: Antihistamine activity was measured by the guinea pig ileum test; c = NA means no activity found at the doses used.; format: functional
In short: (§3)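 Guinea pig ileum strips, McEwan's solution, Carbogen, 37 °C, 1 g tension. Cumulative histamine concentration-response curves were recorded before and after 15–20 min equilibration with rising antagonist concentrations. pA2 came from dose ratios of mean curves.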

Felis catus [5] = organism: Felis catus; test: acetylcholine antagonist effect of compound on cat blood pressure at concentration 5.7*10e-9 in 1 min; format: functional
In short: (§4)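 Adult cats anesthetized ip with α-chloralose (80 mg/kg) plus sodium pentobarbitone (6 mg/kg), bilaterally vagotomized, artificially respired. Carotid arterial pressure recorded. Drugs given iv via brachial vein. Acetylcholine dose giving 70-80% of maximal vasodepressor response used throughout. Test drug injected, acetylcholine response checked 1 min later, then every ~2-3 min. Value is % of control vasodepressor response to acetylcholine.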

Felis catus [6] = organism: Felis catus; test: acetylcholine antagonist effect of compound on cat blood pressure at concentration 5.7*10e-8 in 9 min; format: functional; in short: as §4
Felis catus [7] = organism: Felis catus; test: acetylcholine antagonist effect of compound on cat blood pressure at concentration 5.7*10e-8 in 13 min; format: functional
In short: (§5)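 Adult cats under ip α-chloralose (80 mg/kg) plus pentobarbitone (6 mg/kg), bilaterally vagotomized and artificially respired. Carotid blood pressure was recorded. An iv acetylcholine dose giving 70–80% of maximal vasodepressor response was used. After iv test drug, acetylcholine responses were checked at 1 min and then every 2–3 min and expressed as % of control. Doses were given in mol/kg, escalating after recovery.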

Felis catus [8] = organism: Felis catus; test: acetylcholine antagonist effect of compound on cat blood pressure at concentration 5.4*10e-8 in 2 min
Felis catus [9] = organism: Felis catus; test: acetylcholine antagonist effect of compound on cat blood pressure at concentration 5.7*10e-8 in 18 min; format: functional; in short: as §5
Felis catus [10] = organism: Felis catus; test: acetylcholine antagonist effect of compound on cat blood pressure at concentration 5.4*10e-8 in 38 min
Felis catus [11] = test: acetylcholine antagonist effect of compound on cat blood pressure at concentration 5.7*10e-8 mol/kg in 1 min; format: functional; in short: as §5
Felis catus [12] = organism: Felis catus; test: acetylcholine antagonist effect of compound on cat blood pressure at concentration 5.7*10e-8 in 5 min; format: functional; in short: as §4
Felis catus [13] = organism: Felis catus; test: acetylcholine antagonist effect of compound on cat blood pressure at concentration 5.7*10e-8 in 23 min; format: functional; in short: as §5
Canis familiaris [14] = organism: Canis familiaris; test: The hydrolytic kinetics expressed as Kobs was measured in dog plasma at 37 degree C; format: ADME, Canis lupus familiaris
In short: (§6)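 Fresh dog blood was centrifuged and the upper layer filtered through 0.8 and 0.2 µm membranes. 2 mL plasma samples with gentisic acid internal standard were incubated. 5 µL aliquots taken at intervals were assayed against acid standard curves in methanol. Rates came from acid appearance or quaternary salt loss.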

Canis familiaris [15] = organism: Canis familiaris; test: The hydrolytic kinetics expressed as Kobs was measured in dog plasma at 36 degree C; format: ADME, Canis lupus familiaris; in short: as §6
Felis catus [16] = organism: Felis catus; test: acetylcholine antagonist effect of compound on cat blood pressure at concentration 5.4*10e-8 in 33 min
Felis catus [17] = organism: Felis catus; test: acetylcholine antagonist effect of compound on cat blood pressure at concentration 5.7*10e-9 in 4 min; format: functional; in short: as §4
Cavia porcellus [18] = organism: Cavia porcellus; test: Anticholinergic activity was measured by the guinea pig ileum test; c = NA means no activity found at the doses used; format: functional; details: read-out: pA2 (converted); in short: as §1
[19] = Half life period was measured at 37 degree C in dog plasma from d[quant]/dt.; format: ADME, Canis lupus familiaris; in short: as §6
Felis catus [20] = organism: Felis catus; test: acetylcholine antagonist effect of compound on cat blood pressure at concentration 5.7*10e-9 in 7 min; format: functional; in short: as §4
[21] = Cholinergic potency was expressed in terms of relative activity vs acetylcholine.; format: functional
Felis catus [22] = organism: Felis catus; test: acetylcholine antagonist effect of compound on cat blood pressure at concentration 5.7*10e-9 in 2 min; format: functional; in short: as §4
[23] = The hydrolytic kinetics expressed as Kobs was measured at 9.4 pH at 36 degree C; format: ADME; details: pH 9.4
In short: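 Hydrolysis in 0.1 M sodium carbonate-bicarbonate, pH 9.4, ionic strength 0.5 (NaCl added), 36 °C. Kobsd was followed from the rate of acid formation.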

Felis catus [24] = organism: Felis catus; test: acetylcholine antagonist effect of compound on cat blood pressure at concentration 5.4*10e-8 in 44 min
Felis catus [25] = organism: Felis catus; test: acetylcholine antagonist effect of compound on cat blood pressure at concentration 5.4*10e-8 in 28 min
Cavia porcellus [26] = organism: Cavia porcellus; test: Antihistamine activity was measured by the guinea pig ileum test; c = NA means no activity found at the doses used; format: functional; in short: as §3
[27] = Cholinergic potency was expressed in terms of relative activity vs acetylcholine; c = NA means no activity found at the doses used.; format: functional
Cavia porcellus [28] = organism: Cavia porcellus; test: Antihistamine activity was measured by the guinea pig ileum test.; format: functional; details: Cavia porcellus, Ileum; read-out: pA2 (converted); in short: as §3
Cavia porcellus [29] = organism: Cavia porcellus; test: Anticholinergic activity was measured by the guinea pig ileum test; c = NA means no activity found at the doses used.; format: functional; in short: as §1

K obs [2]: 0.000193 min⁻¹ | half-life [3]: 60 h
Compound: CC(C(=O)OC[N+]1(C)CCCC1)(c1ccccc1)c1ccccc1.[Cl-]
Kb (Cavia porcellus [1]): 3.98 nM | pA2 (Cavia porcellus [4]): No activity

K obs [2]: 0.000578 min⁻¹ | K obs (Canis familiaris [14]): 0.00168 min⁻¹ | K obs (Canis familiaris [15]): 0.00144 min⁻¹ | half-life [3]: 20 h | half-life [19]: 6.5 h | K obs [23]: 0.139 min⁻¹
Compound: C[N+]1(COC(=O)C(c2ccccc2)C2CCCC2)CCCC1.[Cl-] (stereo not given)
Response (Felis catus [5]): 0% | Response (Felis catus [6]): 0% | Response (Felis catus [7]): 31% | Response (Felis catus [8]): 0% | Response (Felis catus [9]): 63% | Response (Felis catus [10]): 88% | Response (Felis catus [11]): 0% | Response (Felis catus [12]): 0% | Response (Felis catus [13]): 63% | Response (Felis catus [16]): 81% | Response (Felis catus [17]): 67% | Kb (Cavia porcellus [18]): 3.98 nM | Response (Felis catus [20]): 100% | Activity [21]: No activity | Response (Felis catus [22]): 0% | Response (Felis catus [24]): 88% | Response (Felis catus [25]): 69% | pA2 (Cavia porcellus [26]): No activity

Compound: C[N+]1(COC(=O)C23CC4CC(CC(C4)C2)C3)CCCC1
Kb (Cavia porcellus [1]): 126 nM

Compound: CCC(C)C(=O)OC[N+]1(C)CCCC1C (stereo not given)
Kb (Cavia porcellus [1]): 12600 nM | Activity [27]: No activity

Compound: Cn1cc[n+](COC(=O)C23CC4CC(CC(C4)C2)C3)c1
Kb (Cavia porcellus [1]): 2000 nM | Activity [27]: No activity | Kb (Cavia porcellus [28]): 5010 nM

Compound: CCC(C)C(=O)OC[N+]12CCC(CC1)CC2 (stereo not given)
pA2 (Cavia porcellus [29]): No activity | Activity [21]: 1

Compound: CCC(C)C(=O)OC[N+]12CCC(CC1)C(OC(C)=O)C2 (stereo not given)
pA2 (Cavia porcellus [29]): No activity | Activity [21]: 1

Compound: CCC(C)C(=O)OC[N+]1(C)CCCC1 (stereo not given)
pA2 (Cavia porcellus [29]): No activity | Kb (Cavia porcellus [28]): 2510 nM

Compound: CC1CCC[N+]1(C)COC(=O)C(c1ccccc1)C1CCCC1 (stereo not given)
Kb (Cavia porcellus [1]): 0.501 nM | Kb (Cavia porcellus [28]): 12.6 nM

K obs [2]: 0.00055 min⁻¹ | half-life [3]: 21 h
Compound: CC[N+](CC)(CC)COC(=O)C1(c2ccccc2)CC1.[Cl-]
pA2 (Cavia porcellus [29]): No activity

Compound: Cn1cc[n+](COC(=O)C(c2ccccc2)C2CCCC2)c1 (stereo not given)
Kb (Cavia porcellus [1]): 15.8 nM | Kb (Cavia porcellus [28]): 501 nM

Compound: CC[N+](CC)(CC)COC(C)=O
pA2 (Cavia porcellus [29]): No activity

Compound: CC[N+](CC)(CC)COC(=O)C1(c2ccccc2)CCCC1
Kb (Cavia porcellus [1]): 79.4 nM | pA2 (Cavia porcellus [4]): No activity

From ChEMBL document CHEMBL1121584, “Soft drugs. 3. A new class of anticholinergic agents” (J Med Chem, 1980)
